TRPC4 act: activators of mouse TRPC4 channel, primary screen, Fluo4 calcium, HEK293 TRPC4beta/mu-opioid cells. Short transient receptor potential channel 4 (Mus musculus), Q9QUQ5. B-score at 10 µM. Fluo4 calcium fluorescence; hits give high values. 310,000 tested, 0.49% active;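 active = B-score above 5 SD of library B-scores, and initial fluorescence ratio not above library mean plus 5 SD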;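 also: positive B-score marks a calcium rise read as TRPC4 activation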
Target sequence (Q9QUQ5 whole entry, looked up): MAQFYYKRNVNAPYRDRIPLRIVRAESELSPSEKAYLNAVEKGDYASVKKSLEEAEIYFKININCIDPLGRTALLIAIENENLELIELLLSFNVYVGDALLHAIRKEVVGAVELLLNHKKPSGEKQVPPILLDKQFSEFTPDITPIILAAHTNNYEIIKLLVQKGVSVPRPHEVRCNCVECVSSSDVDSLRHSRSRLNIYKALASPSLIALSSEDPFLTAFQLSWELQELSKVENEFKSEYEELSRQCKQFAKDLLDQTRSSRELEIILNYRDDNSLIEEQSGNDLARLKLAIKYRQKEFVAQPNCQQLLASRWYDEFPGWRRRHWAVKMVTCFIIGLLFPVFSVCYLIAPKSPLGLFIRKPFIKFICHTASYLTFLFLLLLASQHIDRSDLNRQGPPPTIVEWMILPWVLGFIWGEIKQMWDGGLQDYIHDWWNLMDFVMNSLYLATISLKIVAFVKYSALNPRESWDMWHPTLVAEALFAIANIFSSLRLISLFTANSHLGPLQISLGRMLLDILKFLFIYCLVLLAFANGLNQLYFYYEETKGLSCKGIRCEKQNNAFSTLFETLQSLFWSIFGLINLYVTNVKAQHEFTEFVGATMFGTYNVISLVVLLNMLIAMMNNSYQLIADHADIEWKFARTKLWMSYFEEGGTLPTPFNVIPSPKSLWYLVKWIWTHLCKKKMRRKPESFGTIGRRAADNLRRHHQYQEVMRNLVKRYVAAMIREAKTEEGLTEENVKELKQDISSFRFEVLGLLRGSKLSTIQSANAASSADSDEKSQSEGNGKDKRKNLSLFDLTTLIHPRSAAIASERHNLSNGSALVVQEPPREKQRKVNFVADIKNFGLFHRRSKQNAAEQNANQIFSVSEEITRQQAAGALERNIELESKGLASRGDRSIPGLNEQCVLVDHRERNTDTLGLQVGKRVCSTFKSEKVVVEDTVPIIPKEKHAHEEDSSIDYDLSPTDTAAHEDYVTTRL
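Material: TRPC4beta and mu-opioid receptor HEK293 stable cells | Incubation: 45 min room-temperature Fluo4 loading, 110 s read | Detection: Kinetic Fluo4 calcium fluorescence | Measure: Integrated baseline-normalised fluorescence ratio, converted to per-well B score | Benchmarks: Low control buffer alone, high control maximal DAMGO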
TRPC4 inh: inhibitors of mouse TRPC4 channel, primary screen, Fluo4 calcium, HEK293 TRPC4beta/mu-opioid cells; 300,000 tested, 0.39% active; DAMGO-evoked Fluo4 calcium flux; hits give low values; Short transient receptor potential channel 4 (Mus musculus), Q9QUQ5; B-score at 10 µM;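 active = B-score over 3 SD under the library average, no early fluorescence shift, positive overall ratio signal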
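Signal: kinetic Fluo4 fluorescence imaging of calcium influx. Material: stable TRPC4beta/mu-opioid receptor HEK293 cells. Probe or stimulus: DAMGO in two steps, submaximal then maximal.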
TRPC6 inhibitor: mouse TRPC6 channel inhibitors, primary screen, cell-based, HEK293, membrane potential dye; Short transient receptor potential channel 6 (Mus musculus), Q61143; 310,000 tested, 1.1% active; B-score at 10 µM; ACh-evoked depolarization; hits give low values; AID 2553, 2010;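 active = B-score under library mean minus 3 SD, initial fluorescence not abnormally high, positive integrated signal ratio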;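 also: B-score derived from integrated fluorescence ratio over the kinetic read; more negative B-score means stronger inhibition of depolarization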
TRPC6 act: mouse TRPC6 channel activators, primary screen, cell-based, HEK293, membrane potential dye; Short transient receptor potential channel 6 (Mus musculus), Q61143; HEK293-TRPC6 membrane potential dye fluorescence; hits give high values; B-score at 10 µM; 310,000 tested, 0.13% active; AID 2550, 2010;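 active = B-score of the integrated fluorescence ratio above library mean plus 3 SD, and starting fluorescence ratio within library mean plus 5 SD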;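 also: higher score means more depolarization so channel activation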
TRPC4 potent: positive allosteric modulators of TRPC4, primary screen, cell-based, mouse TRPC4beta, HEK293 mu-opioid, Fluo-4 calcium | Short transient receptor potential channel 4 (Mus musculus), Q9QUQ5 | DAMGO EC20, Fluo-4 Ca2+ flux; hits give high values | B-score at 10 µM | 310,000 tested, 0.42% active | AID 2227, 2009;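 active = B-score of calcium response area above 5 SD of library B-scores, with initial fluorescence ratio within 5 SD of library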;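 also: B-score of integrated fluorescence ratio over time as area under calcium response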
TRPC4 sel inh 2: mouse TRPC4 off-target activity of TRPC6 inhibitors, second screen; shares compounds with TRPC6 inhibitor; HEK293 TRPC4/MOR, membrane potential dye fluorescence; channel activated by saturating DAMGO dose; inhibition, % at 10 µM; 920 tested, 42% active;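 active = compounds whose fluorescence signal differed from control wells by over 3 SD, either direction, in both duplicate plates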
TRPC4 spec: mouse TRPC4 modulation by TRPC6 hits, confirmation, selectivity assay for TRPC6 inhibitor project, cell-based, HEK293 TRPC4/mu-opioid, membrane potential dye. AID 2777, 2010. activity change, negative = inhibition, % at 10 µM. shares compounds with TRPC6 inhibitor. membrane potential fluorescence. 920 tested, 61% active;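 active = rise or fall in signal beyond 3 SD of buffer-only wells in both replicate plates, either sign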;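 also: integrated kinetic ratio of fluorescence range over baseline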
HEK293 MPD ctr 2-1: nonspecific membrane potential effects, parental HEK293, confirmation, counter-screen for TRPC6 inhibitor project, cell-based, second counter screen | shares compounds with TRPC6 inhibitor | parental HEK293 membrane potential dye fluorescence; maximal acetylcholine challenge after compound addition | signal change vs control, % at 10 µM | 920 tested, 31% active | AID 2779, 2010;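 active = membrane potential signal moving either way by over 3 SD of the maximum-effect control, in both duplicate plates, meaning non-specific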
HEK293 MPD ctr-1: membrane potential modulation in parental HEK293, confirmation, counter-screen for TRPC6 inhibitor project, cell-based; shares compounds with TRPC6 inhibitor; parental HEK293 membrane potential dye fluorescence; membrane potential signal change, % at 10 µM; 920 tested, 60% active;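 active = membrane potential signal shifting up or down by more than 3 SD of buffer-only wells, on both duplicate plates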
HEK293 MPD ctr-2: parental HEK293 membrane potential modulation, confirmation, counter-screen for TRPC6 modulator project, cell-based | shares compounds with TRPC6 inhibitor | 2,400 tested, 51% active | membrane potential signal change, % at 10 µM | membrane potential dye fluorescence;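 active = membrane potential signal moves up or down beyond 5 SD from buffer-only wells, on both duplicate plates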
HEK293 MPD ctr 2-2: second counter-screen for TRPC6 modulators: effect in parental HEK293 cells. shares compounds with TRPC6 inhibitor. membrane potential dye fluorescence; after compound, maximal acetylcholine stimulation. inhibition, % at 10 µM. 2,400 tested, 14% active. AID 488926;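 active = membrane potential signal drops by more than 5 SD from the mean control signal, in both duplicate plates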;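 also: plate controls were acetylcholine ECmax control wells for no effect and buffer only wells for full effect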
TRPC4/MOR mod: TRPC4 modulation by TRPC6 hit compounds, confirmation, selectivity assay for TRPC6 modulator project, cell-based, HEK293 TRPC4/mu-opioid, membrane potential dye, mouse; shares compounds with TRPC6 inhibitor; membrane potential fluorescence; percent change from control (negative = decrease, positive = increase), % at 10 µM; 2,400 tested, 69% active; AID 488927, 2010;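 active = membrane potential signal moved up or down beyond 5 SD of buffer control wells, in both duplicate plates, actives on both sides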;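 also: plate controls were assay buffer wells for no effect and DAMGO maximal-effect wells for full effect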
TRPC4/MOR inh 2: second selectivity test of TRPC6 modulators against mouse TRPC4; HEK293 TRPC4/mu-opioid, membrane potential dye fluorescence; stimulated with maximal-effect DAMGO; AID 488928; shares compounds with TRPC6 inhibitor; inhibition, % at 10 µM; 2,400 tested, 55% active;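 active = drop in membrane potential signal beyond 5 SD of the control wells in both duplicate plates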;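 also: TRPC4 counter screen for TRPC6 hits run under conditions tuned for TRPC6 not TRPC4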
TRPC6 inh conf: mouse TRPC6 channel inhibitors, confirmation, HEK293 cells, membrane potential dye, duplicate. ACh-evoked depolarization. inhibition, % at 10 µM. 3,300 tested, 43% active. shares compounds with TRPC6 inhibitor;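 active = fluorescence ratio falls more than 5 SD below the full-stimulation control mean, in both duplicate runs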;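 also: integrated fluorescence ratio of peak minus minimum over baseline after agonist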
TRPC6 act conf: mouse TRPC6 channel activators, confirmation, HEK293 cells, membrane potential dye, duplicate; activation, % at 10 µM; 2,800 tested, 11% active; shares compounds with TRPC6 inhibitor; HEK293-TRPC6 membrane potential dye fluorescence, FDSS;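 active = ratio signal rise beyond 5 SD above unstimulated control wells' mean, seen in both duplicate runs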;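 also: plate controls were buffer EC0 wells for no effect and acetylcholine ECmax response for full effect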
* hit, by the source's call; i = inactive; · = not tested or not shown. The list is not random: actives were taken first. Their share in the collection is about 2.3%.

SMILES | TRPC4 act | TRPC4 inh | TRPC6 inhibitor | TRPC6 act | TRPC4 potent | HEK293 MPD ctr-2 | HEK293 MPD ctr 2-2 | TRPC4/MOR mod | TRPC4/MOR inh 2 | TRPC6 inh conf | TRPC6 act conf | others
Cn1nccc1C(=O)N(CCN1CCCCC1)CC1CCCN(C2CCCC2)C1 (stereo not drawn) | i | i | i | i | i | · | · | · | · | · | ·
CCOC(=O)c1c(-c2ccc(C)cc2)csc1NC(=O)C1CC=CCC1C(=O)O (stereo not drawn) | i | i | i | i | i | · | · | · | · | · | ·
OCCC1CN(Cc2cccn2-c2cccnc2)CCN1Cc1ccccc1 (stereo not drawn) | i | i | i | i | i | · | · | · | · | · | ·
CC(C)(C)NC(=O)Cn1nnc(-c2ccccc2NC(=O)c2cnccn2)n1 | i | i | -7.1* | 13* | i | i | i | 20%* | i | i | 72%*
O=C(CSc1nnc(CNC(=O)c2ccco2)o1)Nc1nc2ccccc2s1 | i | i | i | i | i | · | · | · | · | · | ·
COc1ccccc1N1CCN(C(=O)CSc2nc(C)c(C)c(=O)[nH]2)CC1 | i | i | i | i | i | · | · | · | · | · | ·
Cc1cc(C)c2nc(N3CCC(C(=O)NCc4cccnc4)CC3)sc2c1 | i | i | -5.3* | i | i | i | i | i | i | i | i
Cc1nc(SCC(=O)c2ccccc2)c(C#N)c(-c2ccco2)c1C(=O)NCc1ccco1 | i | i | i | 14* | i | 220%* | i | 16%* | i | i | 52%*
Cc1cc(Nc2cccc(Cl)c2)c2ccccc2n1 | i | i | i | i | i | · | · | · | · | · | ·
CCOc1ccc(C2C(C(=O)/C=C/c3ccco3)=C(O)C(=O)N2CCN2CCOCC2)cc1OC (stereo not drawn) | i | i | i | i | i | · | · | · | · | · | ·
O=[N+]([O-])c1ccc(S(=O)(=O)N/N=C/c2ccsc2)cc1 | i | i | i | i | i | · | · | · | · | · | ·
CCc1nc(NCCO)c(C#N)c2c1CSC(C)(C)C2 | i | i | i | i | i | · | · | · | · | · | ·
CCc1ccc(NC(=O)c2cnccn2)cc1 | i | i | i | i | i | · | · | · | · | · | ·
CC(C)NCC(O)Cn1c2c(c3ccccc31)CCc1c-2cnn1-c1ccccc1 (stereo not drawn) | i | i | -10* | i | i | · | · | · | · | 85%* | i | TRPC4 sel inh 2=28%*;TRPC4 spec=-23%*;HEK293 MPD ctr 2-1=40%*;HEK293 MPD ctr-1=-326%*
CCN(CC)CCSc1nnc2c3cc(F)ccc3n(Cc3ccccc3)c2n1 | i | i | -5.9* | i | i | -78%* | i | i | 78%* | i | i
COC(=O)c1ccc2c(c1)C(C)(C)C(/C=C/c1ccccc1O)=[N+]2C | i | i | -10* | i | i | 410%* | 199%* | -208%* | 99%* | 106%* | i
O=C(NCc1cccnc1)Nc1cccc(Cl)c1 | i | i | i | i | i | · | · | · | · | · | ·
CC(C)(C)c1ccc(OCC(=O)Nc2ccc(C(=O)Nc3ccccc3C(=O)O)cc2)cc1 | i | i | i | i | i | · | · | · | · | · | ·
Cn1cccc1/C=C1\CCC/C(=C\c2cccn2C)C1=O | i | i | i | 35* | i | 261%* | i | 98%* | i | i | 66%*
COc1cccc2c1nc(C)c1cc(C)oc12 | i | i | -5.8* | i | i | -316%* | i | -54%* | 42%* | i | i
CC(C)N1CCC2(CC1)N=C(c1ccc3c(c1)OCO3)CC(c1cc(Cl)ccc1O)N2 (stereo not drawn) | i | i | -7.1* | i | i | · | · | · | · | i | i | TRPC4 sel inh 2=34%*;TRPC4 spec=i;HEK293 MPD ctr 2-1=i;HEK293 MPD ctr-1=i
Cc1cnc(C(=O)NC(Cc2ccccc2)c2ccccc2)cn1 (stereo not drawn) | i | i | i | i | i | · | · | · | · | · | ·
CN(CCC(=O)c1ccccc1)CCC(=O)c1ccccc1 | i | i | -5.3* | i | i | i | i | 10%* | i | i | ·
O=S1(=O)C=CC(c2ccccc2)C1 (stereo not drawn) | i | i | i | i | i | · | · | · | · | · | ·

Compound activity from PubChem.
